Results published in ChEMBL document CHEMBL1141628 (J Med Chem, 2008).
Values after ≈ are worked out from the molar mass of the structure shown.

Experiments:
Cytochrome P450 1A2 = target: T1, Cytochrome P450 1A2 (Homo sapiens, UniProt P05177); experiment: Inhibition of human CYP1A2; type: ADME
T1 sequence (P05177 whole entry): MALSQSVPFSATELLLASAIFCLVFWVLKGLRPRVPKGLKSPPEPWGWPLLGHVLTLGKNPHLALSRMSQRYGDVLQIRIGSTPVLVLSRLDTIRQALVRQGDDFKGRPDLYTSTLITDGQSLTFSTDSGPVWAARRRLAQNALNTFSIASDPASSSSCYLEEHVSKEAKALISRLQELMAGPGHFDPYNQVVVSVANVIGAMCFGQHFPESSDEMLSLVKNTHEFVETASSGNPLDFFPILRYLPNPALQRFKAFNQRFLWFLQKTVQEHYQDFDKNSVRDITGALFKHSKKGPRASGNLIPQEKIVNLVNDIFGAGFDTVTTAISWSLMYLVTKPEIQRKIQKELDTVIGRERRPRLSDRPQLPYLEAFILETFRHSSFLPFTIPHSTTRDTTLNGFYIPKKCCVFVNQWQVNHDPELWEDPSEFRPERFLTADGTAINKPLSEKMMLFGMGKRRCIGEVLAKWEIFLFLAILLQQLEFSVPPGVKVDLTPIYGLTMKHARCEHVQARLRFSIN

[1] = AUC (0 to 4 hrs) in mouse at 50 mg/kg, po; type: ADME, organism-based; parameters: time < 4 hr, dose 50 mg/kg, route oral; conditions: plasma
Summary of the method: (§1)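 Oral dosing to female mice, three per dose group, at 50 and 200 mg/kg in PEG400/water (70:30). Plasma levels of the parent drug were measured at 0.5, 1 and 4 h.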

Mus musculus = experiment: Ratio of AUC (0 to 4 hrs) in mouse plasma at 200 mg/kg, po to AUC (0 to 4 hrs) in mouse plasma at 50 mg/kg, po; type: ADME, organism-based; conditions: in vivo; summary of the method: as §1
[2] = AUC (0 to 4 hrs) in mouse at 200 mg/kg, po; type: ADME, organism-based; parameters: time < 4 hr, dose 200 mg/kg, route oral; conditions: plasma; summary of the method: as §1
[3] = Cmax in mouse at 200 mg/kg, po; type: ADME, organism-based; parameters: dose 200 mg/kg, route oral; conditions: in vivo; summary of the method: as §1
[4] = Cmax in mouse at 50 mg/kg, po; type: ADME, organism-based; parameters: dose 50 mg/kg, route oral; conditions: in vivo; summary of the method: as §1
Cytochrome P450 2D6 = Cytochrome P450 2D6 (Homo sapiens, UniProt P10635); experiment: Inhibition of human CYP2D6; type: ADME
Cytochrome P450 2C19 = Cytochrome P450 2C19 (Homo sapiens, UniProt P33261); experiment: Inhibition of human CYP2C19; type: ADME
Cytochrome P450 3A4 [5] = target: T2, Cytochrome P450 3A4 (Homo sapiens, UniProt P08684); experiment: Inhibition of human CYP3A4 using 7-benzyloxyresorufin; type: ADME
Cytochrome P450 2C9 = Cytochrome P450 2C9 (Homo sapiens, UniProt P11712); experiment: Inhibition of human CYP2C9; type: ADME
Cytochrome P450 3A4 [6] = target: T2, Cytochrome P450 3A4; experiment: Inhibition of human CYP3A4 using 7-benzyl-trifluoromethyl coumarin; type: ADME
L2987 [7] = experiment: Antitumor activity against human L2987 cells xenografted athymic mouse at 80 mg/kg/day, po after 14 days; type: functional; conditions: L2987, 336 h, read-out: TGI
Summary of the method: (§2)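 L2987 non-small cell lung tumors were grown as xenografts in athymic mice. Once tumors were established at 80–100 mm³, animals were dosed orally once daily for 14 consecutive days. Tumor growth was followed through dosing, and activity was expressed as percent tumor growth inhibition (%TGI).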

L2987 [8] = experiment: Antitumor activity against human L2987 cells xenografted athymic mouse at 107 mg/kg/day, po after 14 days; type: functional; conditions: L2987, 336 h, read-out: TGI; summary of the method: as §2
[9] = Aqueous solubility at pH 5.8; type: physicochemical
L2987 [10] = experiment: Antitumor activity against human L2987 cells xenografted po dosed athymic mouse after 14 days; type: functional, organism-based; summary of the method: as §2
[11] = Aqueous solubility at pH 6.5; type: physicochemical

Chain of Cytochrome P450 2C19 (P33261 whole entry): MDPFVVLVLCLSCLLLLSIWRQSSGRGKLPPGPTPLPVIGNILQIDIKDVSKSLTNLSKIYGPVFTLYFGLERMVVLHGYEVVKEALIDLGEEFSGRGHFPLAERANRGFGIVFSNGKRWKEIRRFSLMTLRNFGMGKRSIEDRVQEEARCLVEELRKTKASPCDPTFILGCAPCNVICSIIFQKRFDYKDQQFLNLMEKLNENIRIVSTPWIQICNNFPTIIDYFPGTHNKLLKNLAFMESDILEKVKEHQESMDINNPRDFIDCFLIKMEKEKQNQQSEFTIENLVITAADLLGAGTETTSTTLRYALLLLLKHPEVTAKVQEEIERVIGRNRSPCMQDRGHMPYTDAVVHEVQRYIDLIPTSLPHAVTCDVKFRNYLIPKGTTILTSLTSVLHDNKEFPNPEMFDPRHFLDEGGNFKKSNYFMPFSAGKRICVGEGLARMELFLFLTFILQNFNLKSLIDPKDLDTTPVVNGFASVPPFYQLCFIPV
T2 sequence (P08684 whole entry): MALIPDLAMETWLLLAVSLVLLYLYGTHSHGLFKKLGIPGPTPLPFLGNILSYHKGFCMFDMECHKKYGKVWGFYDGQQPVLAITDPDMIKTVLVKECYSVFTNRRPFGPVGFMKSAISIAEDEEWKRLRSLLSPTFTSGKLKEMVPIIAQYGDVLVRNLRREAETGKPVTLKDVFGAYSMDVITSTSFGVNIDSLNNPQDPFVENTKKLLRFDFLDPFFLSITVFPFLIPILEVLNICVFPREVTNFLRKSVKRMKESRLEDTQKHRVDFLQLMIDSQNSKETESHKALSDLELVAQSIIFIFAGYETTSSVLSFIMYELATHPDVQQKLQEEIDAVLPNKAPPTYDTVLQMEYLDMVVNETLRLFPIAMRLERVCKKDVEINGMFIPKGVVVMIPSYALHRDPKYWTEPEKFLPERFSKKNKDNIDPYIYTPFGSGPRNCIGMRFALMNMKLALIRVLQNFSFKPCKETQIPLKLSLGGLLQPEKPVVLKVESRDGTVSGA
Chain of Cytochrome P450 2D6 (P10635 whole entry): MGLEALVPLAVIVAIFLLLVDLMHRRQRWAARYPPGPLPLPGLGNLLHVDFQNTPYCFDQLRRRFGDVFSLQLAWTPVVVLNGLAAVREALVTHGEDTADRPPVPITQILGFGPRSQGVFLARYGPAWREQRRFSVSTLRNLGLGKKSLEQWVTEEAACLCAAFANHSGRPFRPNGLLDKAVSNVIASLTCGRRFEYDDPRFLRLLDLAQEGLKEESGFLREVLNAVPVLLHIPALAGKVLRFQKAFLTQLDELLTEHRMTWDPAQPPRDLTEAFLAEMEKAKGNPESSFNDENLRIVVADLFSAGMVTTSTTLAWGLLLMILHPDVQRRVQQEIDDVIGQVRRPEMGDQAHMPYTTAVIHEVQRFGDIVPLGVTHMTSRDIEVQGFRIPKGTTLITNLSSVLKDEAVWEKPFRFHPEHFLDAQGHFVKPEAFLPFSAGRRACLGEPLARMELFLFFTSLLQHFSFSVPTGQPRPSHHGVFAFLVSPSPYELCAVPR
Chain of Cytochrome P450 2C9 (P11712 whole entry): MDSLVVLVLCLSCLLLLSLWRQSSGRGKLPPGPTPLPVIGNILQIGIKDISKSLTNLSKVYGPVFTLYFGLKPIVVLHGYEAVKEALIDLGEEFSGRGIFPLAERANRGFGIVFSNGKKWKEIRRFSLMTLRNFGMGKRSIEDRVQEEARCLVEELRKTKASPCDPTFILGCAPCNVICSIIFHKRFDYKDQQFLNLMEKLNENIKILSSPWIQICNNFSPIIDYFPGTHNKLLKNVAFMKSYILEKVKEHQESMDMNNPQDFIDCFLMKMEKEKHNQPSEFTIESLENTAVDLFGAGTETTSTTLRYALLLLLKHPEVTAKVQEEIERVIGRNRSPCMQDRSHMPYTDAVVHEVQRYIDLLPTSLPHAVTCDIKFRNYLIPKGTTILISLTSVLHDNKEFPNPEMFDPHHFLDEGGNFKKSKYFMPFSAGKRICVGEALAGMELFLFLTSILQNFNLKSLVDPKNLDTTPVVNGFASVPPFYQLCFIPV

| Compound | IC50 (Cytochrome P450 1A2) [nM] | AUC(0-t) at 4 h [1] [µM·h] | Ratio (Mus musculus) | AUC(0-t) at 4 h [2] [µM·h] | Cmax [3] [µM] | Cmax [4] [µM] | IC50 (Cytochrome P450 2D6) [nM] | IC50 (Cytochrome P450 2C19) [nM] | IC50 (Cytochrome P450 3A4 [5]) [nM] | IC50 (Cytochrome P450 2C9) [nM] | IC50 (Cytochrome P450 3A4 [6]) [nM] | inhibition in vivo at 80 mg/kg/day (L2987 [7]) [%] | inhibition in vivo at 107 mg/kg/day (L2987 [8]) [%] | solubility [9] [mg/mL] | Activity (L2987 [10]) | solubility [11] [mg/mL] |
| --- | --- | --- | --- | --- | --- | --- | --- | --- | --- | --- | --- | --- | --- | --- | --- | --- |
| Cc1cc2c(F)c(Oc3ncnn4cc(OC[C@@H](C)OC(=O)CN)c(C)c34)ccc2[nH]1 | 3700 | 69 | 4.4 | 303 | 126 | 21 | 12000 | 160 | 310 | 63 | 160 |  |  |  |  |  |
| Cc1cc2c(F)c(Oc3ncnn4cc(OC[C@@H](C)OC(=O)C(C)(C)N)c(C)c34)ccc2[nH]1 |  | 46 | 4.6 | 213 | 66 | 15 |  |  |  |  |  |  |  |  |  |  |
| Cc1cc2c(F)c(Oc3ncnn4cc(OC[C@@H](C)OC(=O)C(N)CC(C)C)c(C)c34)ccc2[nH]1 (single isomer, unassigned) | 34000 | 113 | 4 | 451 | 152 | 31 | 24000 | 1800 | 370 | 2700 | 95 |  |  |  |  |  |
| Cc1cc2c(F)c(Oc3ncnn4cc(OC[C@@H](C)OC(=O)C(C)N)c(C)c34)ccc2[nH]1 (single isomer, unassigned; 8) | > 40000 | 69 |  | 276 | 78 | 21 | 24000 | 2100 |  | 9700 |  | 85 | 97 | 73 (≈ 165 mM) | Dose-dependent effect |  |
| Cc1cc2c(F)c(Oc3ncnn4cc(OC[C@@H](C)O)c(C)c34)ccc2[nH]1 [BRIVANIB] | > 40000 | 45 |  | 52 | 14 | 12 | > 40000 | > 40000 |  | > 40000 |  |  |  |  |  | < 0.001 |
